Measured values from ChEMBL document CHEMBL3352392, “Identification of novel thiadiazoloacrylamide analogues as inhibitors of dengue-2 virus NS2B/NS3 protease” (Bioorg Med Chem, 2014).
Activity calls are given as the source filed them. The calls are words filed in the database; no cut-off is given here.

How the values were obtained:
[1] = target: Genome polyprotein (dengue virus type 2) (UniProt P12823); assay: Inhibition of Dengue virus 2 NS2B/NS3 protease using Bz-Nle-Lys-Arg-Arg-AMC as substrate preincubated at 20 uM for 30 mins before substrate addition by fluorescence assay
Summary of the method: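 E. coli BL21-expressed DENV2 NS2B-NS3pro, 200 nM, with compound at 20 µM in 50 mM Tris-HCl pH 8.5, 10 mM NaCl, 20% glycerol, 1 mM CHAPS, 37 °C for 30 min. Bz-Nle-Lys-Arg-Arg-AMC added to start. Fluorescence read every 10 s for 5 min (ex 380/em 460 nm). Inhibition rate from maximum reaction rate with versus without compound. Aprotinin 1 µM as positive control.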

Genome polyprotein [2] = target: T1, Genome polyprotein (dengue virus type 2, UniProt P12823); assay: (§1) Binding affinity to Dengue virus 2 NS2B/NS3 protease by SPR assay
Summary of the method: (§2)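 DENV2 NS2B/NS3pro purified from E. coli BL21 and amine-coupled onto a CM5 chip in 10 mM sodium acetate, pH 3.95. Compounds serially diluted in HBS (0.01 M HEPES, 0.15 M NaCl, 3 mM EDTA, 0.005% P20, pH 7.4). Biacore 3000 SPR gave the equilibrium KD.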

Genome polyprotein [3] = target: T1, Genome polyprotein; assay: Inhibition of Dengue virus 2 NS2B/NS3 protease using Bz-Nle-Lys-Arg-Arg-AMC as substrate preincubated for 30 mins before substrate addition by fluorescence assay
Summary of the method: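 Purified DENV2 NS2B-NS3pro (200 nM; E. coli BL21) mixed with compound at eleven levels, 0.1 nM–200 µM, in pH 8.5 Tris-HCl buffer with 10 mM NaCl, 20% glycerol, 1 mM CHAPS. Preincubated 30 min at 37 °C, then Bz-Nle-Lys-Arg-Arg-AMC added. AMC fluorescence (380/460 nm) followed every 10 s over 5 min. IC50 from the concentration series.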

[4] = target: Genome polyprotein (dengue virus type 2) (UniProt P12823); assay: as §1; summary of the method: as §2

Structure (SMILES) | inhibition [1] [%] | Kd (Genome polyprotein [2]) [µM] | IC50 (Genome polyprotein [3]) [µM] | Activity [4]
N#C/C(=C\c1cn(Cc2ccccc2)c2ccccc12)C(=O)Nc1nnc(SCc2ccccc2)s1 | 79 | 3.59 | 4.44 | –
N#C/C(=C\c1cn(Cc2ccccc2)c2ccccc12)C(=O)Nc1nnc(SCc2cccc3ccccc23)s1 | 50 | – | – | –
N=C1/C(=C/c2cn(Cc3ccccc3)c3ccccc23)C(=O)N=C2SC(SCc3ccccc3)=NN12 | 72 | – | 6.09 | –
N#C/C(=C\c1cn(Cc2ccccc2)c2ccccc12)C(=O)Nc1nnc(SCc2ccc(Cl)cc2)s1 | 63.4 | – | – | –
N#C/C(=C\c1cn(Cc2ccc(C(F)(F)F)cc2)c2ccccc12)C(=O)Nc1nnc(SCc2ccccc2)s1 | 45.9 | – | – | –
N#C/C(=C\c1cn(Cc2ccccc2)c2ccccc12)C(=O)Nc1nnc(SCc2ccc(F)cc2)s1 | 83.4 | – | 3.72 | –
N#C/C(=C\c1cn(Cc2ccccc2C#N)c2ccccc12)C(=O)Nc1nnc(SCc2ccccc2)s1 | 85.8 | – | 2.86 | –
COc1ccc(CSc2nnc(NC(=O)/C(C#N)=C/c3cn(Cc4ccccc4)c4ccccc34)s2)cc1 | 76.3 | – | 3.44 | –
N#C/C(=C\c1cn(Cc2ccccc2)c2ccccc12)C(=O)Nc1nnc(C(F)(F)F)s1 | 76 | 9.27 | 10.1 | –
N#C/C(=C\c1cn(Cc2ccccc2)c2ccccc12)C(=O)Nc1nnc(SCc2ccc(Br)cc2)s1 | 65.8 | – | – | –

Results, then the molecule that gave them:

inhibition [1] [%] | Kd (Genome polyprotein [2]) [µM] | IC50 (Genome polyprotein [3]) [µM] | Activity [4] | Structure (SMILES)
– | – | – | inactive | O=C(/C=C/c1cn(Cc2ccccc2)c2ccccc12)Nc1nnc(C(F)(F)F)s1
63.5 | – | – | – | N#C/C(=C\c1cn(Cc2ccccc2)c2ccccc12)C(=O)Nc1nnc(SCc2ccccc2Cl)s1
54.1 | – | – | – | N#C/C(=C\c1cn(Cc2ccc(C(F)(F)F)cc2C(F)(F)F)c2ccccc12)C(=O)Nc1nnc(SCc2ccccc2)s1
86.5 | 2.07 | 2.24 | – | N#C/C(=C\c1cn(Cc2ccc(F)cc2)c2ccccc12)C(=O)Nc1nnc(SCc2ccccc2)s1
88.9 | – | 3.58 | – | N#C/C(=C\c1cn(Cc2ccccc2F)c2ccccc12)C(=O)Nc1nnc(SCc2ccccc2)s1
69.4 | – | – | – | Cc1ccccc1CSc1nnc(NC(=O)/C(C#N)=C/c2cn(Cc3ccccc3)c3ccccc23)s1
